# According to ChEMBL document CHEMBL3351523 (Bioorg Med Chem, 2014):
# Tested on: not listed separately
# Assay: Cytotoxicity against mock-infected MDBK cells after 48 to 96 hrs by MTT assay
# Format: cell-based, Bos taurus
# Settings: cattle
# In short: (§1)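 Mock-infected MDBK (6 × 10^5 cells/mL; MEM-E, 10% horse serum, 1 mM pyruvate) or BHK (1 × 10^6 cells/mL; MEM-E, 10% FBS) cells were incubated at 37 °C, 5% CO2 with serial dilutions from 100 µM, 1:5. Viability by MTT after 48–96 h. CC50 from linear regression against untreated controls.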
row,SMILES,CC50
1,Clc1cc2nc(C3CCCO3)[nH]c2cc1Cl (centres undefined),> 100 µM
2,Clc1cc2nc(C3CCCCO3)[nH]c2cc1Cl (centres undefined),> 100 µM
3,O=C1c2ccccc2-n2c(nc3cccnc32)CN1C[C@@H]1CCCN2CCCC[C@H]12,91 µM
4,CCN(CC)CCCn1c(-c2ccc(OC)cc2)nc2cc(C(F)(F)F)ccc21,> 100 µM
5,COc1ccc(-c2nc3cc(Cl)ccc3n2[C@H]2CCCN3CCCC[C@H]23)cc1,> 100 µM
6,COc1ccc(-c2nc3cc(Cl)ccc3n2[C@@H]2CCCN3CCCC[C@H]23)cc1,> 100 µM

# Tested on: Human alphaherpesvirus 1
# Assay: Antiviral activity against HSV1 infected in african green monkey Vero 76 cells assessed as reduction in plaque number after 3 days by plaque reduction assay
# Format: functional, organism-based
# Settings: Human alphaherpesvirus 1, Vero, 72 h
row,SMILES,EC50
1,Clc1cc2nc(C3CCCCO3)[nH]c2cc1Cl (centres undefined),> 100 µM
2,CCN(CC)CCCn1c(-c2ccc(OC)cc2)nc2cc(C(F)(F)F)ccc21,> 100 µM
3,COc1ccc(-c2nc3cc(Cl)ccc3n2[C@H]2CCCN3CCCC[C@H]23)cc1,> 100 µM
4,COc1ccc(-c2nc3cc(Cl)ccc3n2[C@@H]2CCCN3CCCC[C@H]23)cc1,> 100 µM

# Tested on: not listed separately
# Assay: Cytotoxicity against mock-infected BHK21 cells after 48 to 96 hrs by MTT assay
# Format: functional
# Settings: Mesocricetus auratus, BHK-21
# In short: as §1
row,SMILES,CC50
1,Clc1cc2nc(C3CCCO3)[nH]c2cc1Cl (centres undefined),> 100 µM
2,Clc1cc2nc(C3CCCCO3)[nH]c2cc1Cl (centres undefined),> 100 µM
3,O=C1c2ccccc2-n2c(nc3cccnc32)CN1C[C@@H]1CCCN2CCCC[C@H]12,37 µM
4,CCN(CC)CCCn1c(-c2ccc(OC)cc2)nc2cc(C(F)(F)F)ccc21,76 µM
5,COc1ccc(-c2nc3cc(Cl)ccc3n2[C@H]2CCCN3CCCC[C@H]23)cc1,> 100 µM
6,COc1ccc(-c2nc3cc(Cl)ccc3n2[C@@H]2CCCN3CCCC[C@H]23)cc1,> 100 µM

# Tested on: Reovirus sp.
# Assay: Antiviral activity against Reovirus type-1 infected in BHK21 cells assessed as inhibition of virus-induced cytopathogenicity after 3 to 4 days by MTT assay
# Format: functional, organism-based
# Settings: BHK-21
row,SMILES,EC50
1,Clc1cc2nc(C3CCCCO3)[nH]c2cc1Cl (centres undefined),> 100 µM
2,CCN(CC)CCCn1c(-c2ccc(OC)cc2)nc2cc(C(F)(F)F)ccc21,> 100 µM
3,COc1ccc(-c2nc3cc(Cl)ccc3n2[C@H]2CCCN3CCCC[C@H]23)cc1,> 100 µM
4,COc1ccc(-c2nc3cc(Cl)ccc3n2[C@@H]2CCCN3CCCC[C@H]23)cc1,> 100 µM

# Tested on: Coxsackievirus B5
# Assay: Antiviral activity against Coxsackievirus B5 infected in african green monkey Vero 76 cells assessed as reduction in plaque number after 3 days by plaque reduction assay
# Format: functional, organism-based
# Settings: Enterovirus B, 72 h
row,SMILES,EC50
1,O=C1c2ccccc2-n2c(nc3cccnc32)CN1C[C@@H]1CCCN2CCCC[C@H]12,> 100 µM
2,CCN(CC)CCCn1c(-c2ccc(OC)cc2)nc2cc(C(F)(F)F)ccc21,> 100 µM
3,COc1ccc(-c2nc3cc(Cl)ccc3n2[C@H]2CCCN3CCCC[C@H]23)cc1,> 100 µM
4,COc1ccc(-c2nc3cc(Cl)ccc3n2[C@@H]2CCCN3CCCC[C@H]23)cc1,> 100 µM

# Tested on: Vaccinia virus
# Assay: Antiviral activity against Vaccinia Virus infected in african green monkey Vero 76 cells assessed as reduction in plaque number after 3 days by plaque reduction assay
# Format: functional, organism-based
# Settings: Orthopoxvirus vaccinia, 72 h
row,SMILES,EC50
1,O=C1c2ccccc2-n2c(nc3cccnc32)CN1C[C@@H]1CCCN2CCCC[C@H]12,> 100 µM
2,CCN(CC)CCCn1c(-c2ccc(OC)cc2)nc2cc(C(F)(F)F)ccc21,> 100 µM
3,COc1ccc(-c2nc3cc(Cl)ccc3n2[C@H]2CCCN3CCCC[C@H]23)cc1,> 100 µM
4,COc1ccc(-c2nc3cc(Cl)ccc3n2[C@@H]2CCCN3CCCC[C@H]23)cc1,> 100 µM

# Tested on: Respiratory syncytial virus
# Assay: Antiviral activity against Respiratory syncytial virus infected in african green monkey Vero 76 cells assessed as reduction in plaque number after 5 days by plaque reduction assay
# Format: functional, organism-based
# Settings: human respiratory syncytial virus, 120 h
row,SMILES,EC50
1,O=C1c2ccccc2-n2c(nc3cccnc32)CN1C[C@@H]1CCCN2CCCC[C@H]12,> 100 µM
2,CCN(CC)CCCn1c(-c2ccc(OC)cc2)nc2cc(C(F)(F)F)ccc21,> 100 µM
3,COc1ccc(-c2nc3cc(Cl)ccc3n2[C@H]2CCCN3CCCC[C@H]23)cc1,> 100 µM
4,COc1ccc(-c2nc3cc(Cl)ccc3n2[C@@H]2CCCN3CCCC[C@H]23)cc1,> 100 µM

# Tested on: Yellow fever virus
# Assay: Antiviral activity against Yellow fever virus infected in BHK21 cells assessed as inhibition of virus-induced cytopathogenicity after 3 to 4 days by MTT assay
# Format: functional, organism-based
# Settings: BHK-21
row,SMILES,EC50
1,Clc1cc2nc(C3CCCO3)[nH]c2cc1Cl (centres undefined),> 100 µM
2,Clc1cc2nc(C3CCCCO3)[nH]c2cc1Cl (centres undefined),> 100 µM
3,O=C1c2ccccc2-n2c(nc3cccnc32)CN1C[C@@H]1CCCN2CCCC[C@H]12,> 100 µM
4,CCN(CC)CCCn1c(-c2ccc(OC)cc2)nc2cc(C(F)(F)F)ccc21,> 100 µM
5,COc1ccc(-c2nc3cc(Cl)ccc3n2[C@H]2CCCN3CCCC[C@H]23)cc1,> 100 µM
6,COc1ccc(-c2nc3cc(Cl)ccc3n2[C@@H]2CCCN3CCCC[C@H]23)cc1,> 100 µM

# Tested on: Poliovirus 1
# Assay: Antiviral activity against Poliovirus type 1 Sabin strain infected in african green monkey Vero 76 cells assessed as reduction in plaque number after 2 days by plaque reduction assay
# Format: functional, organism-based
# Settings: Enterovirus C, 48 h
row,SMILES,EC50
1,Clc1cc2nc(C3CCCCO3)[nH]c2cc1Cl (centres undefined),60 µM
2,O=C1c2ccccc2-n2c(nc3cccnc32)CN1C[C@@H]1CCCN2CCCC[C@H]12,> 100 µM
3,CCN(CC)CCCn1c(-c2ccc(OC)cc2)nc2cc(C(F)(F)F)ccc21,> 100 µM
4,COc1ccc(-c2nc3cc(Cl)ccc3n2[C@H]2CCCN3CCCC[C@H]23)cc1,> 100 µM
5,COc1ccc(-c2nc3cc(Cl)ccc3n2[C@@H]2CCCN3CCCC[C@H]23)cc1,> 100 µM

# Tested on: Vesicular stomatitis virus
# Assay: Antiviral activity against Vesicular stomatitis virus infected in african green monkey Vero 76 cells assessed as reduction in plaque number after 2 days by plaque reduction assay
# Format: functional, organism-based
# Settings: 48 h
row,SMILES,EC50
1,Clc1cc2nc(C3CCCCO3)[nH]c2cc1Cl (centres undefined),> 100 µM
2,O=C1c2ccccc2-n2c(nc3cccnc32)CN1C[C@@H]1CCCN2CCCC[C@H]12,> 100 µM
3,CCN(CC)CCCn1c(-c2ccc(OC)cc2)nc2cc(C(F)(F)F)ccc21,> 100 µM
4,COc1ccc(-c2nc3cc(Cl)ccc3n2[C@H]2CCCN3CCCC[C@H]23)cc1,> 100 µM
5,COc1ccc(-c2nc3cc(Cl)ccc3n2[C@@H]2CCCN3CCCC[C@H]23)cc1,> 100 µM

# Tested on: not listed separately
# Assay: Cytotoxicity against mock-infected human MT4 cells after 96 hrs by MTT assay
# Format: cell-based
# Settings: not given
# In short: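 Exponentially growing MT-4 cells were seeded at 1 × 10^5 cells/mL in RPMI-1640 with 10% FBS and held at 37 °C, 5% CO2 with serial compound dilutions. Viability was read by MTT after 96 h. CC50 from linear regression against untreated controls.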
row,SMILES,CC50 at 96 h
1,Clc1cc2nc(C3CCCCO3)[nH]c2cc1Cl (centres undefined),6 µM
2,O=C1c2ccccc2-n2c(nc3cccnc32)CN1C[C@@H]1CCCN2CCCC[C@H]12,31 µM
3,CCN(CC)CCCn1c(-c2ccc(OC)cc2)nc2cc(C(F)(F)F)ccc21,> 100 µM
4,COc1ccc(-c2nc3cc(Cl)ccc3n2[C@H]2CCCN3CCCC[C@H]23)cc1,> 100 µM
5,COc1ccc(-c2nc3cc(Cl)ccc3n2[C@@H]2CCCN3CCCC[C@H]23)cc1,> 100 µM

# Tested on: Bovine viral diarrhea virus 1
# Assay: Antiviral activity against Bovine viral diarrhea virus infected in MDBK cells assessed as inhibition of virus-induced cytopathogenicity after 3 to 4 days by MTT assay
# Format: functional, organism-based
# Settings: Bovine viral diarrhea virus isolates and strains
row,SMILES,EC50
1,Clc1cc2nc(C3CCCO3)[nH]c2cc1Cl (centres undefined),> 100 µM
2,Clc1cc2nc(C3CCCCO3)[nH]c2cc1Cl (centres undefined),> 100 µM
3,O=C1c2ccccc2-n2c(nc3cccnc32)CN1C[C@@H]1CCCN2CCCC[C@H]12,17 µM
4,CCN(CC)CCCn1c(-c2ccc(OC)cc2)nc2cc(C(F)(F)F)ccc21,> 100 µM
5,COc1ccc(-c2nc3cc(Cl)ccc3n2[C@H]2CCCN3CCCC[C@H]23)cc1,36 µM
6,COc1ccc(-c2nc3cc(Cl)ccc3n2[C@@H]2CCCN3CCCC[C@H]23)cc1,> 100 µM

# Tested on: Human immunodeficiency virus 1
# Assay: Antiviral activity against HIV1 infected in human MT4 cells assessed as inhibition of virus-induced cytopathogenicity after 4 days by MTT assay
# Format: functional, organism-based
# Settings: Human immunodeficiency virus 1, MT4, 96 h
# In short: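 MT-4 cells (1 × 10^4/well in RPMI) were infected acutely with HIV-1 IIIB, 100 CCID50 (m.o.i. 0.01), with serial dilutions from 100 µM, 1:5. After 4 days at 37 °C, protection from virus-induced cytopathogenicity was read by MTT. EC50 came from linear regression against untreated controls.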
row,SMILES,EC50
1,Clc1cc2nc(C3CCCCO3)[nH]c2cc1Cl (centres undefined),> 100 µM
2,O=C1c2ccccc2-n2c(nc3cccnc32)CN1C[C@@H]1CCCN2CCCC[C@H]12,> 100 µM
3,CCN(CC)CCCn1c(-c2ccc(OC)cc2)nc2cc(C(F)(F)F)ccc21,> 100 µM
4,COc1ccc(-c2nc3cc(Cl)ccc3n2[C@H]2CCCN3CCCC[C@H]23)cc1,> 100 µM
5,COc1ccc(-c2nc3cc(Cl)ccc3n2[C@@H]2CCCN3CCCC[C@H]23)cc1,> 100 µM

# Tested on: not listed separately
# Assay: Cytotoxicity against mock-infected african green monkey Vero 76 cells after 48 to 96 hrs by MTT assay
# Format: cell-based
# Settings: chlorocebus sabaeus, mock-infected Vero 76 cells
row,SMILES,CC50
1,Clc1cc2nc(C3CCCCO3)[nH]c2cc1Cl (centres undefined),> 100 µM
2,O=C1c2ccccc2-n2c(nc3cccnc32)CN1C[C@@H]1CCCN2CCCC[C@H]12,> 90 µM
3,CCN(CC)CCCn1c(-c2ccc(OC)cc2)nc2cc(C(F)(F)F)ccc21,> 100 µM
4,COc1ccc(-c2nc3cc(Cl)ccc3n2[C@H]2CCCN3CCCC[C@H]23)cc1,> 100 µM
5,COc1ccc(-c2nc3cc(Cl)ccc3n2[C@@H]2CCCN3CCCC[C@H]23)cc1,> 100 µM
